Assay outcomes: PubChem BioAssay, several laboratories
proCasp7 act: procaspase-7 activators, primary screen, counter-screen for procaspase-3 activator project, biochemical, absorbance, HTS, human | recombinant procaspase-7, Ac-DEVD-pNA absorbance 405 nm; D23A/D198A/D206A triple mutant, cannot self-cleave; scale: DMSO 0, 5 µM enzyme 100 | activation, % at 8.5 µM | 330,000 compounds, 0.093% hits | AID 463210, 2010;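 active = percent activation above the screen-wide mean plus 3 SD, cut at about 25% in these data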
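System: Procaspase-7 triple mutant (PC-7 D3A); measure: % activation from two-timepoint absorbance difference, scaled to controls; times: 1 h compound preincubation, 2 h substrate cleavage, 25 °C; also added: Ac-DEVD-pNA substrate, 400 µM as added; measured by: Epi-absorbance of released pNA at 405 nm, two timepoints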
CHT PAM: CHT positive allosteric modulators, primary screen, cell-based, membrane potential dye, choline EC20; High affinity choline transporter 1 (Homo sapiens), Q9GZV3; CHT-expressing cells; stronger effect = higher value; LV-AA mutant CHT in HEK293 cells; B-score at 10 µM; 310,000 compounds, 0.49% hits;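 active = initial fluorescence not abnormally high and integrated response B-score, plate-corrected, over 3 SD above library mean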
proCasp3 act: activators of human procaspase-3 D3A mutant, primary screen, biochemical, absorbance, PC-3 D3A mutant, single concentration | Caspase-3 (Homo sapiens), P42574 | recombinant procaspase-3 D3A, Ac-DEVD-pNA absorbance 405 nm | activation, % at 8.5 µM | 330,000 compounds, 0.11% hits | AID 463141, 2010;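 active = activation above the mean of all tested compounds plus 3 SD, cut at about 21% in these data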
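assay system = Procaspase-3 D3A mutant | signal = absorbance at 405 nm, 0 and 120 min | times = 1 h preincubation plus 2 h reaction at 25 °C | repeats = single replicate | read-out = % activation between DMSO and enzyme-spiked controls | medium = Zinc-free HEPES saline buffer with Triton X-100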
CHT block: inhibitors of human choline transporter CHT | CHT-expressing cells, membrane potential dye, choline response; stronger effect = lower value | 310,000 compounds, 0.86% hits | B-score at 10 µM;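 active = B-score over 3 SD under the library average, and starting fluorescence ratio not unusually high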;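 note: choline stimulus applied at its EC90 after an EC20 pre-addition; B-score computed on integrated fluorescence ratio after choline addition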
CHT inh conf: CHT inhibitors, confirmation, cell-based, membrane potential dye, duplicate. shares compounds with CHT block. CHT-expressing cells, choline membrane potential dye; LV-to-AA substituted CHT, HEK293 cells. CHT activity remaining % of control (stronger effect = lower value), % at 10 µM. 2,400 compounds, 70% hits;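 active = choline transporter activity left, mean of duplicates at 10 µM, below buffer-only control mean minus 3 SD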;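 note: depolarization triggered by choline at its EC90 following an EC20 pre-addition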
HEK293 MPD ctr: membrane potential effects in parental HEK293, counter-screen for CHT inhibitor project, cell-based, membrane potential dye; shares compounds with CHT block; choline response; active = decrease or increase beyond buffer ±3SD; membrane potential ratio readout (active if shifted either direction beyond buffer ±3SD; no single direction) at 10 µM; 2,400 compounds, 4% hits; AID 493222, 2011;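 note: parental cells lack the transporter so any hit is non-specific; ratio is peak minus trough fluorescence over baseline after EC90 choline challenge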
A number is an active result; i = inactive; nt = no result given. Sampled rows, rich in hits. Any-hit rate of the full collection: about 1.3%.

SMILES | proCasp7 act | CHT PAM | proCasp3 act | CHT block | CHT inh conf | HEK293 MPD ctr
CCn1c(SCC(=O)Nc2ccc(N3CCOCC3)cc2)nnc1-c1ccncc1 | i | i | i | i | nt | nt
Cc1c(NC(=S)NC(=O)c2ccc(-c3ccc(Cl)cc3)o2)cccc1C(=O)O | i | i | i | -8.8 | 55% | i
O=C(COc1ccc(F)cc1)Nc1c(C(=O)N2CCC(N3CCCCC3)CC2)oc2ccccc12 | i | i | i | -12 | 29% | i
CC(CCc1ccc(O)cc1)NCc1ccc(Br)cc1 (stereo not given) | i | i | i | -5.1 | i | i
NS(=O)(=O)c1cccc(NC(=O)COC(=O)c2ccccc2SCC(=O)N2CCCC2)c1 | i | nt | i | nt | nt | nt
O=C(CC1CCCCC1)c1c(O)c2ccccc2oc1=O | i | i | i | -7.4 | 44% | 4.6
O=C(Nc1ccc(S(=O)(=O)Nc2ccccn2)cc1)c1cccc(Cl)c1 | i | i | i | i | nt | nt
O=C(O)C(c1ccccc1)N1C(=O)/C(=C/c2cccs2)SC1=S (stereo not given) | i | i | i | i | nt | nt
CCN(CC)CCCN1C=C2C(=O)C(C)(OC(=O)CCC(=O)OC)C(=O)C=C2C=C1C1CC1 (stereo not given) | i | i | i | -5.7 | 45% | i
CCOC(=O)c1cc(NC(=O)c2ccoc2C)cc(C(=O)OCC)c1 | i | i | i | -6.1 | 40% | i
CCOC(=O)Cn1nnc(-c2ccccc2)n1 | i | i | i | i | nt | nt
NC(=O)c1c(NC(=O)C2CC=CCC2C(=O)O)sc2c1CCCCC2 (stereo not given) | i | i | i | i | nt | nt
O=C(CNC(=O)C12CC3CC(CC(C3)C1)C2)OCc1ccc(F)cc1Cl | i | nt | i | nt | nt | nt
CCCc1cnc(N2CCN(C(=O)c3ccccc3)CC2)nc1 | i | i | i | i | nt | nt
O=[N+]([O-])c1ccc(Cc2cncc(O)c2)cc1 | nt | i | nt | i | nt | nt
CCCCCCn1c(N(CC)CC)nc2c1c(=O)[nH]c(=O)n2C | i | i | i | -6.4 | i | i
NS(=O)(=O)c1ccc(NC(=O)Nc2ccc(S(N)(=O)=O)cc2)cc1 | i | i | i | -13 | i | i
Cc1cc(C)cc(NS(=O)(=O)c2cnc(Cl)c(Cl)c2)c1 | i | i | i | -8 | 52% | i
FC(F)Oc1ccc(-c2c[n+]3c(n2-c2ccccc2)CCCCC3)cc1 | i | i | i | i | nt | nt
CC1CCCN(C(=O)CSCC(=O)Nc2nc(-c3cccs3)cs2)C1 (stereo not given) | i | i | i | i | nt | nt
CC1=NC(C)(C)Cc2cc(C)c(C)cc21 | i | i | i | -8.21 | 41.6% | i
Cc1noc(NS(=O)(=O)c2ccc(NC(=O)c3oc4ccc(Cl)cc4c3C)cc2)c1C | i | i | i | -5.59 | 59.4% | i
O=C1CCCN1C(=O)CSc1nnnn1-c1ccccc1 | i | nt | i | nt | nt | nt
Cn1c(-c2ccccc2)c(C=O)c2ccccc21 | i | i | i | i | nt | nt
NS(=O)(=O)c1cccc(NS(=O)(=O)c2ccc3ccccc3c2)c1 | i | i | i | i | nt | nt
CC1CCCCC1NC(=O)CCn1ccc2cc(S(=O)(=O)N3CCCC3)ccc21 (stereo not given) | i | i | i | -6.2 | 41% | i
COC(=O)CN1C(=O)S/C(=C/c2ccc(N3CCCCC3)o2)C1=O | i | i | i | -5.1 | i | i
CCOc1ccc(OCCOC(=O)CN(C)S(=O)(=O)c2ccc(NC(C)=O)cc2)cc1 | i | i | i | i | nt | nt
